ChEMBL document CHEMBL2176974, “A bactericidal guanidinomethyl biaryl that alters the dynamics of bacterial FtsZ polymerization” (J Med Chem, 2012)
Where a chain is given by its changes, count along the chain named. Converted amounts (≈) assume the structure as drawn. The source made the active and inactive calls. No cut-off for these calls is given here.

How the values were obtained:
Staphylococcus aureus [1] = assay: Potency index, ratio of erythromycin to compound bactericidal effect in methicillin-sensitive Staphylococcus aureus 8325-4 at 8 times MIC by time kill study; type: functional
Staphylococcus aureus [2] = assay: Potency index, ratio of vancomycin to compound bactericidal effect in methicillin-sensitive Staphylococcus aureus 8325-4 at 8 times MIC by time kill study; type: functional
Staphylococcus aureus [3] = assay: Bactericidal activity against methicillin-sensitive Staphylococcus aureus 8325-4 at 8 times MIC measured within 6 hrs post dose for 24 hrs assessed as log reduction in bacterial CFU by time kill study; type: functional
In short: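 Exponentially growing S. aureus 8325-4 was diluted in CAMH broth to 10⁵–10⁶ CFU/mL. […] Samples taken at 2, 4 and 6 h were pelleted or diluted, then plated on TSA. Colonies were counted after 24 h at 37 °C. Points are the mean of two independent measurements.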

Klebsiella pneumoniae = assay: Antimicrobial activity against Klebsiella pneumoniae ATCC 13883 incubated for 24 hrs by broth microdilution method; type: functional; conditions: ATCC 13883, 24 h
In short: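 CLSI broth microdilution. Log-phase bacteria at 10⁵ CFU/mL were added to 2-fold serial dilutions (64 to 0.016 μg/mL) in cation-adjusted Mueller-Hinton broth. Plates were incubated aerobically for 24 h at 37 °C and growth was read as OD600. MIC is the lowest concentration giving 90% growth inhibition.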

Staphylococcus aureus [4] = assay: Antimicrobial activity against methicillin-resistant Staphylococcus aureus Mu3 incubated for 24 hrs by broth microdilution method; type: functional; conditions: Mu3, 24 h
Staphylococcus aureus [5] = assay: microbe, parasite or virus in culture; type: functional; conditions: ATCC 33591, 24 h
[6] = test system: T1, Cell division protein FtsZ (Staphylococcus aureus), P0A031 [I228R]; assay: Binding affinity to Staphylococcus aureus FtsZ I228R mutant self-polymerization at 10 ug/mL by microtiter plate-based light scattering assay
T1 sequence (whole entry): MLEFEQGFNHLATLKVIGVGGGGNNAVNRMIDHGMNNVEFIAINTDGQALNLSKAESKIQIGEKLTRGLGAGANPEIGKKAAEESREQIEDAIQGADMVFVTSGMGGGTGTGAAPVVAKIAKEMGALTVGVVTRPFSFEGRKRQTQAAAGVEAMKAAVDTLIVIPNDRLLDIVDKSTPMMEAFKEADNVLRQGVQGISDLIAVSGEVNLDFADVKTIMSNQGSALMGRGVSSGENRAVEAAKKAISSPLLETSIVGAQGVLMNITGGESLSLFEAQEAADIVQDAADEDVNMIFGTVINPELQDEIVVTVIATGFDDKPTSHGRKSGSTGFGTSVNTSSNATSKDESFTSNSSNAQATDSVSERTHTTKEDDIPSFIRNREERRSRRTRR

[7] = target: Cell division protein FtsZ (Staphylococcus aureus, UniProt P0A031, G196A); assay: Binding affinity to Staphylococcus aureus FtsZ G196A mutant expressed in Escherichia coli BL21 (DE3) at 25 degC by fluorescence anisotropy assay
[8] = target: Cell division protein FtsZ (Staphylococcus aureus, UniProt P0A031, E185A); assay: Binding affinity to Staphylococcus aureus FtsZ E185A mutant expressed in Escherichia coli BL21 (DE3) at 25 degC by fluorescence anisotropy assay
In short: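 Purified SaFtsZ mutant protein (0–25 μM) mixed with 5 μM compound in 50 mM Tris·HCl pH 7.4, 50 mM KCl, 2 mM magnesium acetate. After 5 min at 25 °C, steady-state fluorescence anisotropy read at excitation 245 / emission 318 nm, G-factor corrected, triplicate. Kd from nonlinear least-squares fit.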

Enterococcus faecalis [9] = assay: Binding affinity to Enterococcus faecalis FtsZ at 40 um by fluorescence anisotropy BoGTPgammaS competition assay
In short: (§1)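 Competition with fluorescent BoGTPγS. BoGTPγS (1 μM final) was mixed with 5 μM FtsZ and compound or unlabeled GTP at 0–40 μM. Buffer was 50 mM Tris·HCl pH 7.4, 50 mM KCl, 2 mM magnesium acetate. After 5 min at 25 °C, anisotropy was read at excitation 488 nm and emission 510 nm, in triplicate and averaged.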

[10] = target: T2, Cell division protein FtsZ (Escherichia coli K-12) (UniProt P0A9A6); assay: Binding affinity to Escherichia coli FtsZ at 40 uM by fluorescence anisotropy BoGTPgammaS competition assay; in short: as §1
T2 sequence (whole entry): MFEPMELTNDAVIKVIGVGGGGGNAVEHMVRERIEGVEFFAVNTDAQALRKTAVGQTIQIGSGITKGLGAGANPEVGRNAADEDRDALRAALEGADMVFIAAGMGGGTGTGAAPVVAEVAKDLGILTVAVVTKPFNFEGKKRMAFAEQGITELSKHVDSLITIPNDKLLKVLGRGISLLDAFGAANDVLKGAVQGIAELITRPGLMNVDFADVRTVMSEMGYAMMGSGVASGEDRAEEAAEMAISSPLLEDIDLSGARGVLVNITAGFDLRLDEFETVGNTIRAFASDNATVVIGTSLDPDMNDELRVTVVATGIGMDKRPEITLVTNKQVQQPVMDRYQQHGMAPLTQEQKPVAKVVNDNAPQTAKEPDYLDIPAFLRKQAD

[11] = target: T3, Cell division protein FtsZ (Staphylococcus aureus) (UniProt P0A031); assay: Binding affinity to Staphylococcus aureus FtsZ expressed in Escherichia coli BL21 (DE3) at 40 uM by fluorescence anisotropy BoGTPgammaS competition assay
T3 sequence (whole entry): T1 sequence (whole entry) with R228I
In short: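 Competition: 1 μM BODIPY-GTPγS with 0 or 5 μM SaFtsZ and compound at 0–40 μM in 50 mM Tris·HCl pH 7.4, 50 mM KCl, 2 mM magnesium acetate. After 5 min at 25 °C, anisotropy read at excitation 488 / emission 510 nm, 4 nm bandwidths, triplicate. Unlabeled GTP used as the positive control.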

Enterococcus faecalis [12] = assay: Stimulation of Enterococcus faecalis FtsZ self-polymerization by microtiter plate-based light scattering assay
[13] = target: T2, Cell division protein FtsZ (Escherichia coli K-12); assay: Stimulation of Escherichia coli FtsZ self-polymerization by microtiter plate-based light scattering assay
[14] = Selectivity index, ratio of Kd for Enterococcus faecalis FtsZ to Kd for Escherichia coli FtsZ
In short: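 Buffer was 50 mM Tris·HCl pH 7.4, 50 mM KCl, 2 mM magnesium acetate. Kd came from nonlinear least-squares fits, and the index is the ratio of the two Kd values.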

[15] = target: T3, Cell division protein FtsZ (Staphylococcus aureus); assay: Stimulation of Staphylococcus aureus FtsZ self-polymerization by microtiter plate-based light scattering assay

## CC(C)(C)c1ccc(-c2cccc(CNC(=N)N)c2)cc1
Staphylococcus aureus [1]
  Ratio: >1000
Staphylococcus aureus [2]
  Ratio: 100
Staphylococcus aureus [3]
  FC: 4
Klebsiella pneumoniae
  MIC: 32 µg/mL (≈ 114 µM)
Staphylococcus aureus [4]
  MIC: 1 µg/mL (≈ 3.55 µM)
Staphylococcus aureus [5]
  MIC: 1 µg/mL (≈ 3.55 µM)
[6]
  Activity: Active
[7]
  Kd: 5 µM
[8]
  Kd: 38.3 µM
Enterococcus faecalis [9]
  Activity: inactive
[10]
  Activity: inactive
[11]
  Activity: inactive
Enterococcus faecalis [12]
  Activity: Dose-dependent effect
[13]
  Activity: Dose-dependent effect
[14]
  Ratio: 6
[15]
  Activity: Dose-dependent effect
